Measured values as given in ChEMBL document CHEMBL1255564, “A novel series of positive modulators of the AMPA receptor: discovery and structure based hit-to-lead studies” (Bioorg Med Chem Lett, 2010).
≈ marks a conversion by molar mass, not a printed value.

What was measured:
[1] = […]
In short: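 Cells washed in low-Ca buffer (pH 7.4, 2 mM CaCl₂) with 0.625 mM probenecid. Glutamate ± compound added in 20 mM CaCl₂ buffer. Ca²⁺ fluorescence read; pEC50 is the mean of two experiments run in duplicate.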

[2] = Volume of distribution at steady state in Wistar rat at 2 mg/kg, iv; format: ADME, organism-based; set-up: dose 2 mg/kg, route intravenous; settings: in vivo, read-out: Vdss
[3] = Clearance in Wistar rat at 2 mg/kg, iv; format: ADME, organism-based; set-up: dose 2 mg/kg, route intravenous; settings: in vivo
[4] = Intrinsic clearance in human liver microsomes; format: ADME, Microsome
[5] = Permeability from apical to basolateral side of human Caco-2 cells; format: ADME, cell-based; settings: read-out: permeability
[6] = Permeability from basolateral to apical side of human Caco-2 cells; format: ADME, cell-based; settings: read-out: permeability
[7] = Intrinsic clearance in rat liver microsomes; format: ADME, Microsome
[8] = Half life in Wistar rat at 2 mg/kg, iv; format: ADME, organism-based; set-up: dose 2 mg/kg, route intravenous; settings: in vivo
[9] = Aqueous solubility of the compound; format: physicochemical

pEC50 [1] | Structure (SMILES) | also measured
< 4.5 | NC(=O)c1c(NC(=O)Cn2c(C(F)(F)F)nc3ccccc32)sc2c1CCCC2 | 
5.3 | NC(=O)c1c(NC(=O)Cn2ccc(C(F)(F)F)n2)sc2c1CCCC2 | 
6.1 | Cc1sc(NC(=O)Cn2nc(C(F)(F)F)c3c2CCCC3)c(C(N)=O)c1C | 
6.2 | O=C(Cn1nc(C(F)(F)F)c2c1CCCC2)Nc1sc2c(c1C(=O)NCC1CNC1)CCCC2 | 
6.2 | O=C(Cn1nc(C(F)(F)F)c2c1CCCC2)Nc1sc2c(c1C(=O)NC1CC1)CCCC2 | 
6.2 | CCc1c(C)sc(NC(=O)Cn2nc(C(F)(F)F)c3c2CCCC3)c1C(N)=O | 
6.5 | CCNC(=O)c1c(NC(=O)Cn2nc(C(F)(F)F)c3c2CCCC3)sc2c1CCCC2 | 
6.4 | NCCCNC(=O)c1c(NC(=O)Cn2nc(C(F)(F)F)c3c2CCCC3)sc2c1CCCC2 | Vd [2]: 3.8 L/kg; clearance [3]: 21 mL/min/kg; microsomal CLint [4]: 17 µL/min/mg; Papp A→B [5]: 3.4 ×10⁻⁶ cm/s; Papp B→A [6]: 5.5 ×10⁻⁶ cm/s; microsomal CLint [7]: 77 µL/min/mg; half-life [8]: 3.2 h
5.8 | NC(=O)c1c(NC(=O)Cn2nc(C(F)(F)F)cc2C(F)(F)F)sc2c1CCCC2 | solubility [9]: < 1 µg/mL; microsomal CLint [4]: 174 µL/min/mg; microsomal CLint [7]: 200 µL/min/mg
5.7 | CNCCNC(=O)c1c(NC(=O)Cn2nc(C(F)(F)F)c3c2CCCC3)sc2c1CCCC2 | 
7.3 | O=C(Cn1nc(C(F)(F)F)c2c1CCCC2)Nc1sc2c(c1C(=O)NCCO)CCCC2 | 
7 | CS(=O)(=O)NCCNC(=O)c1c(NC(=O)Cn2nc(C(F)(F)F)c3c2CCCC3)sc2c1CCCC2 | 
5.8 | NCCNC(=O)c1c(NC(=O)Cn2nc(C(F)(F)F)c3c2CCCC3)sc2c1CCCC2 | 
6.6 | O=C(Cn1nc(C(F)(F)F)c2c1CCCC2)Nc1sc2c(c1C(=O)N[C@@H]1CCNC1)CCCC2 | 
6.4 | NC(=O)c1c(NC(=O)Cn2nc(C(F)(F)F)c3cnccc32)sc2c1CCCC2 | microsomal CLint [7]: 91 µL/min/mg
6.5 | O=C(Cn1nc(C(F)(F)F)c2c1CCCC2)Nc1sc2c(c1C(=O)NC1CNC1)CCCC2 | 
5.5 | NC(=O)c1c(CO)csc1NC(=O)Cn1nc(C(F)(F)F)c2c1CCCC2 | 
5.9 | NCCCCNC(=O)c1c(NC(=O)Cn2nc(C(F)(F)F)c3c2CCCC3)sc2c1CCCC2 | 
6.7 | NC(=O)c1c(NC(=O)Cn2nc(C(F)(F)F)c3c2CCCC3)sc2c1CCCC2 | 
5.8 | O=C(Cn1nc(C(F)(F)F)c2c1CCCC2)Nc1sc2c(c1C(=O)N[C@H]1CCNC1)CCCC2 | 
5.3 | NC(=O)c1c(NC(=O)Cn2nc(C(F)(F)F)c3c2CCCC3)sc2c1CCNC2 | 
< 4.5 | Cc1cc(C)n(CC(=O)Nc2sc3c(c2C(N)=O)CCCC3)n1 | 
6.7 | NC(=O)c1c(NC(=O)Cn2nc(C(F)(F)F)c3c2CCCC3)sc2c1CCOC2 | microsomal CLint [4]: > 270 µL/min/mg
5.2 | CN(C)CCNC(=O)c1c(NC(=O)Cn2nc(C(F)(F)F)c3c2CCCC3)sc2c1CCCC2 | 
5.2 | NC(=O)c1ccsc1NC(=O)Cn1nc(C(F)(F)F)c2c1CCCC2 | solubility [9]: 10 µg/mL (≈ 26.9 µM)
